Screening data (PubChem BioAssay)
The list is not random: actives were taken first. Their share in the collection is about 1.8%.
SUMO1-SIM PPI: alters human SUMO1 binding to SIM partners; P63165; SUMO1 binding to a labelled peptide, TR-FRET, 1 h; inhibition, % at 20 µM; actives 0.33% (n = 360,000); AID 602429; in the data active means inhibition above about 37%
Target sequence (P63165 whole entry, looked up): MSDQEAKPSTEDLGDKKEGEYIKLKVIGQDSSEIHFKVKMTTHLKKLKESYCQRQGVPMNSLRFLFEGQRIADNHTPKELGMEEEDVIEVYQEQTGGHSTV
Scp1 inh: inhibitors of human Scp-1 phosphatase; Recombinant Scp1, phosphopeptide, malachite green phosphate absorbance; inhibition, % at 20 µM; actives 0.88% (n = 340,000);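 active means inhibition above about 50% at 20 µM, limit read from the data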;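 further: plate controls were DMSO wells with enzyme for no effect and wells lacking enzyme for full effect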
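Test system – truncated SCP-1 phosphatase (76-261aa) · Reagent – Phosphorylated 17-residue peptide substrate · Incubation – 45 min room-temperature reaction, 5 min colour, 30 min stabiliser · Detection – colorimetric phosphate reagent with accelerator and stabiliser, absorbance at 630 nm · Measure – % inhibition at 20 µM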
HKDC1 inh: HKDC1 (human) hexokinase inhibition | AID 493160 | recombinant HKDC1, G6PDH/diaphorase resazurin coupled fluorescence | actives 0.16% (n = 340,000) | Q2TB90 | inhibition, % at 20 µM;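 active means inhibition above about 35% when tested at 20 µM, limit read from the data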;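 further: plate controls were DMSO wells with enzyme for no effect and DMSO wells lacking enzyme for full effect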
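Assay system: recombinant HKDC1 hexokinase; detection: coupled resazurin fluorescence, excitation 525 nm, emission 613 nm; benchmarks: DMSO-plus-enzyme-mix negative control, buffer-substituted positive control; compound dosing: single 20 µM dose; schedule: 90 min at room temperature in dark; also added: glucose plus 1 mM ATP as hexokinase substrates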
DNMT1 block: DNMT1 (human) enzyme inhibition | P26358 | actives 0.83% (n = 360,000) | DNMT1 molecular beacon, Hinp1I cleavage, fluorescence | inhibition (reported as % activation of signal), % at 10 µM | AID 588458; in the data active means inhibition above about 50%
LMPTP block: LMPTP (human) inhibition; recombinant LMPTP-A, OMFP fluorogenic substrate, fluorescence intensity; inhibition, % at 20 µM; actives 0.22% (n = 360,000); AID 651560;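 active means compounds that cut the enzyme signal by at least half of the control window in the single-dose screen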;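 further: plate controls were DMSO wells with enzyme plus substrate for no effect and substrate without enzyme for full effect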
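Test system: LMPTP-A phosphatase enzyme; input: 0.625 nM LMPTP-A final; reagent: OMFP substrate, 400 µM final; compound dosing: 20 µM single dose, 3% DMSO; incubation: 50 min dark incubation at room temperature; measured by: endpoint fluorescence intensity from OMFP dephosphorylation; measure: % inhibition relative to no-enzyme and uninhibited control wells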
STEP inh: STEP (human) phosphatase inhibition; P54829; recombinant STEP, OMFP fluorogenic substrate, fluorescence; inhibition, % at 20 µM; actives 0.25% (n = 360,000); AID 588621;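 active means inhibition at 20 µM, scaled per plate between control wells, above about 37%, limit read from the data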;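 further: 0% = DMSO with enzyme and substrate and 100% = substrate only without enzyme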
Target sequence (P54829 whole entry, looked up): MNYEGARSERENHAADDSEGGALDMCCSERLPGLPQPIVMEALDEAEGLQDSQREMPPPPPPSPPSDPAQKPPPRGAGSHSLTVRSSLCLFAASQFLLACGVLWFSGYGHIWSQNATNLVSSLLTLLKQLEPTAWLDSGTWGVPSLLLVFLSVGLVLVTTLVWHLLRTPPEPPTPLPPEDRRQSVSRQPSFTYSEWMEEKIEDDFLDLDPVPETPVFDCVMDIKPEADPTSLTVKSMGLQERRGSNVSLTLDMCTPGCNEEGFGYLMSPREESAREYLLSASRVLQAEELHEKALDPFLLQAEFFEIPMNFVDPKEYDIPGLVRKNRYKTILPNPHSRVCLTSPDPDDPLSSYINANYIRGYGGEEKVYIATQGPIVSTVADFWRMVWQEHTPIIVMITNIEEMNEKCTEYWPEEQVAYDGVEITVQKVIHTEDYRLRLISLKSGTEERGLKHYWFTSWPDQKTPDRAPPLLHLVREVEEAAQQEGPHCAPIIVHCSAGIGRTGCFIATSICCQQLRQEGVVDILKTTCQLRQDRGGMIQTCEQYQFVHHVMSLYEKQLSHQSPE
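System: isolated STEP enzyme; schedule: 20 min enzyme reaction at room temperature, protected from light; medium: Bis-Tris buffer pH 6.0, 2.5 mM DTT, 0.005% Tween 20; signal: fluorescence, 480/540 nm; dosing: single compound dose of 20 µM, 1% DMSO final; also added: OMFP substrate, 25 µM final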
Scp-1 conf: confirmation of human Scp-1 phosphatase inhibitors; shares compounds with Scp1 inh; recombinant SCP-1 catalytic domain, phosphate release, malachite green absorbance; inhibition, % at 20 µM; actives 61% (n = 2,500); AID 540281;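 further: plate controls were DMSO with enzyme for no effect and buffer wells lacking enzyme for full effect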
Scp-1 MG ctr: colorimetric interference in Scp-1 counter-screen | shares compounds with Scp1 inh | Colorimetric interference counterscreen, malachite green absorbance 630 nm | apparent inhibition (interference), % at 20 µM | 2,500 tested, under 10 active;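 further: compounds added after enzyme reaction finished so only phosphate colour detection is probed; plate controls were DMSO wells with completed Scp-1 reaction for no effect and substrate wells lacking enzyme for full effect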
Scp1 DSF: binds human Scp-1, shifting its melting temperature; shares compounds with Scp1 inh; Recombinant SCP1, Sypro Orange thermal shift Tm; AID 540329; actives 25% (n = 1,500); thermal shift relative to vanadate control, % at 40 µM;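 active means substances whose mean melting-temperature shift, as a percentage of the reference inhibitor's shift, reaches about 5.3%, limit read from the data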;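 further: 0% = Tm of DMSO wells and 100% = Tm with sodium orthovanadate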
* marks the source's active call; other numbers are inactive results; . = not tested or not shown.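 How the source made its calls, unless noted: active means inhibition of at least 30% at 20 µM; inactive means the rest.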

SMILES | SUMO1-SIM PPI | Scp1 inh | HKDC1 inh | DNMT1 block | LMPTP block | STEP inh | Scp-1 conf | Scp-1 MG ctr | others
Cc1cc(Br)ccc1OCC(=O)NNC(=O)c1ccc(NC(=O)C2CC2)cc1 | -1 | 61* | -7 | 12 | 5 | -1 | 9 | -10
CCOc1ccc(-c2nnn(CC(=O)NCc3ccccc3)n2)cc1 | 2 | 57* | 5 | 4 | 2 | 1 | -9 | -22
O=Cc1ccc(OCc2cccc(C(F)(F)F)c2)cc1O | 6 | 62* | 8 | 0 | 3 | 8 | -23 | -24
O=C(N/N=C/c1cc([N+](=O)[O-])ccc1Cl)c1ccc2nc[nH]c2c1 | 19 | 55* | -1 | 3 | -1 | 2 | 28 | -2
O=C1NC(=Nc2ccccc2)S/C1=C\c1cccs1 | -1 | 97* | 0 | 2 | 31 | 21 | 20 | -14
Cc1ccc(/C=C(\C#N)C(=O)NCC2CCCO2)o1 (stereo not drawn) | -10 | 1 | 11 | -4 | 0 | 1 | . | .
C[C@H](CO)N1C[C@H](C)[C@@H](CN(C)S(=O)(=O)c2cn(C)cn2)Oc2ccc(NC(=O)Nc3ccc4c(c3)OCO4)cc2C1=O | -4 | -5 | 5 | -1 | 0 | -1 | . | .
O=C(OC1CCCCC1=O)c1cc(S(=O)(=O)N2CCOCC2)ccc1F (stereo not drawn) | 1 | -7 | -1 | 2 | -1 | 0 | . | .
O=c1c(OC2OC(CO)C(O)C(O)C2O)c(-c2ccc(O)c(O)c2)oc2cc(O)cc(O)c12 (stereo not drawn) | -5 | -15 | 0 | 8 | 0 | -1 | 2 | -2
Fc1ccc(-c2cnc3n2CCCCC3)cc1 | 1 | -12 | -3 | 0 | -2 | -3 | . | .
O=C(Nc1ccc(Cl)cc1)Nc1cccnc1 | 0 | 0 | -4 | -1 | 1 | -3 | . | .
CCOc1cc(/C=C2\C(=N)N3N=CSC3=NC2=O)ccc1OS(=O)(=O)c1ccccc1 | 9 | -2 | 17 | 4 | 1 | 0 | . | .
O=C1CN(C(=O)c2cc3ccccc3o2)c2ccccc2N1 | -1 | 2 | -8 | -14 | -1 | -5 | . | .
CCn1c(C)[n+](CC)c2ccc(S(=O)(=O)N(C)C)cc21 | -1 | 89* | -7 | 3 | 2 | 1 | -13 | -17
O=C(Nc1ccc2ncccc2c1)c1ccccc1Cl | -1 | 57* | -3 | 3 | -2 | -4 | 5 | -11
N#C/C(=C/c1ccccc1OCc1ccc(F)cc1)c1ccc(C(=O)O)cc1 | -7 | 65* | -1 | -8 | 1 | 2 | 7 | -21
O=C(O)c1ccc([N+](=O)[O-])c(CS(=O)(=O)c2ccc(Cl)cc2)c1 | 0 | 66* | 9 | -1 | -1 | -1 | 4 | -15
COc1ccc(NC(=O)NNC(=O)c2ccc(-c3ccccc3)cc2)c(OC)c1 | 2 | 2 | 2 | 2 | 4 | 5 | . | .
CCN(CC(=O)NCc1cccs1)C(=O)COc1ccc(C(C)=O)cc1 | 1 | 59* | 0 | 3 | 0 | -3 | 11 | 5
COCC(=O)N/N=C/c1ccc(Sc2nc3ccccc3s2)o1 | -27 | -7 | 1 | 5 | -1 | -2 | . | .
CCc1nnc(NC(=O)CCC(=O)N2CCN(C3c4ccccc4-c4ccccc43)CC2)s1 | -5 | 72* | 5 | -2 | 0 | 1 | -21 | -12
O=C1Nc2ccccc2C1=Nc1ccc(S(=O)(=O)Nc2nccs2)cc1 | 88* | 80* | 29 | 4 | 3 | 38 | 73* | -5 | Scp1 DSF=13*
COc1cc(Br)cc2cc(C(=O)N3CCN(C(=O)c4ccco4)CC3)c(=O)oc12 | -3 | 56* | 3 | 11 | 8 | 3 | -7 | -13
Cc1nnsc1-c1c(C(=O)O)c(C)nn1-c1ccc(OC(F)(F)F)cc1 | 3 | 91* | -4 | 0 | -1 | 0 | -8 | -11
Cc1cc(-n2c(C)cc(C(=S)N3CCOCC3)c2C)ccc1Br | 1 | 7 | -5 | -1 | 2 | -3 | . | .
SMILES | SUMO1-SIM PPI | Scp1 inh | HKDC1 inh | DNMT1 block | LMPTP block | STEP inh | Scp-1 conf | Scp-1 MG ctr | others
O=C(Nc1ccc(F)cc1)C1CCN(S(=O)(=O)c2ccc3[nH]c(=O)oc3c2)CC1 | 2 | -6 | 1 | -2 | 0 | 4 | . | .
O=C1NC(Cc2ccc(O)cc2)c2nc3cc(Cl)ccc3c(=O)n2-c2cc3ccccc3cc21 (stereo not drawn) | 3 | . | . | -17 | 2 | 2 | . | .
Cc1ccc(-c2c(C#N)c(N)n3c(nc4ccccc43)c2C#N)cc1 | -9 | 57* | 22 | -12 | 19 | 12 | 14 | -19
Nc1nn(-c2cccc(F)n2)cc1-c1ccc(Cl)cc1 | 6 | -3 | -6 | 2 | -1 | -2 | . | .
Oc1ccc(/C=N/Nc2cc(N3CCCC3)nc(N3CCCC3)n2)cc1 | 6 | -12 | 7 | -8 | 9 | 10 | . | .
CCCCCCCCNCCS(=O)(=O)NCc1ccccc1 | -3 | -2 | -4 | 1 | -1 | 0 | . | .
COc1ccccc1Nc1nnc(SCC(=O)N2CCCC2=O)s1 | -6 | -4 | 13 | 0 | 0 | 0 | . | .
Cc1cccc(C(=O)OCC(=O)NCc2ccco2)c1 | 3 | 24 | -4 | 20 | -1 | 2 | . | .
C=C(C)C(=O)Nc1cccc(C2=NOC3(C2)C[C@@H](C(N)=O)N(C(=O)CCCCC)C3)c1 (stereo partly drawn) | . | 83* | 2 | . | . | . | 69* | -10 | Scp1 DSF=-6
COc1ccc(N(C(=O)Cn2nnc(-c3ccc(Cl)cc3)n2)C(C(=O)NCC2CCCO2)c2ccncc2)cc1 (stereo not drawn) | 1 | -10 | -5 | -2 | 0 | 1 | . | .
